Calls of active or inactive are those of the source. No cut-off for these calls is given here.
Columns and labels:
[1] = Drug level in Sprague-Dawley rat plasma at 100 mg/kg, po measured 2 hrs post dose by LC-MS/MS analysis; assay type: ADME, organism-based
How it was run: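 Drug-naive Sprague−Dawley rats (n = 4−5/group) were dosed orally once in 5% Solutol plus 20% Captisol in 25 mM PBS, pH 2, and euthanized 2 h later by CO₂. CSF was drawn from the cisterna magna. Drug was measured in CSF, brain and plasma; data as mean ± SEM.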

Rattus norvegicus [2] = assay: In vivo inhibition of glycine transporter-1 in Sprague-Dawley rat assessed as increase in CSF glycine level at 1 to 10 mg/kg, po qd for 5 days; assay type: functional, organism-based
How it was run: (§1)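 Drug-naive Sprague-Dawley rats, n = 5 per group, dosed orally once daily for 5 days with vehicle or 1.6, 4.8 or 16.1 μmol/kg. Vehicle was 5% Solutol / 20% Captisol in 25 mM PBS, pH 2. Killed 2 h or 48 h after the last dose. CSF glycine was expressed as % of vehicle control (vehicle 2 h post last dose), mean ± SEM. Two-way ANOVA with Tukey test.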

Rattus norvegicus [3] = assay: In vivo inhibition of glycine transporter-1 in Sprague-Dawley rat assessed as CSF glycine level at 10 mg/kg, po qd for 5 days measured 2 hrs post last dose by LC-MS/MS analysis relative to control; assay type: functional; parameters: scale not given: the % may be the effect or the level left; how it was run: as §1
[4] = Drug level in Sprague-Dawley rat CSF at 10 mg/kg, po qd for 5 days measured 2 hrs post last dose by LC-MS/MS analysis; assay type: ADME, organism-based, Cerebrospinal fluid; settings: read-out: Drug uptake
How it was run: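 Drug-naive Sprague−Dawley rats (n = 5/group) were dosed orally once daily for 5 days in 5% Solutol plus 20% Captisol in 25 mM PBS, pH 2, and sacrificed 2 h after the last dose. Drug was measured in CSF, brain and plasma; mean ± SEM.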

[5] = Toxicity in Sprague-Dawley rat assessed as gross behavioral abnormality at 1 to 10 mg/kg, po qd for 5 days; assay type: organism-based; settings: in vivo, 120 h
How it was run: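 Drug-naive Sprague–Dawley rats (n = 5/group) were dosed orally once daily for 5 days at 1.6, 4.8 or 16.1 μmol/kg in 5% Solutol/20% Captisol in 25 mM PBS, pH 2.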

[6] = Drug level in cynomolgus monkey CSF at 10 mg/kg, po measured at 12 hrs post dose by LC-MS/MS analysis; assay type: ADME, organism-based, Macaca fascicularis, Cerebrospinal fluid; settings: read-out: Drug uptake
How it was run: (§2)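 Cynomolgus monkeys (n = 3/group) fitted with subcutaneous CSF ports were dosed orally at 0.4−15.7 μmol/kg in 5% Solutol plus 20% Captisol in 25 mM PBS, pH 2. CSF (about 0.30 mL) and blood were sampled predose and at 0.5, 1, 2, 3, 4, 8, 12 and 24 h. Quantitation limit 1.0 ng/mL; mean ± SD.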

[7] = AUClast in Sprague-Dawley rat plasma at 10 mg/kg, po or 2 mg/kg, iv administered as single dose measured up to 24 hrs post dose by LC-MS/MS analysis; assay type: ADME, organism-based
How it was run: (§3)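 Single-dose PK in drug-naive adult male Sprague−Dawley rats, n = 3 per group: 3.1 μmol/kg IV in 5% DMSO/10% Solutol in saline (5 mL/kg), or 15.7 μmol/kg PO in 5% Solutol/10% Captisol in 25 mM PBS, pH adjusted to 2 with HCl. Plasma parameters reported as mean ± SD.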

[8] = Cmax in Sprague-Dawley rat plasma at 10 mg/kg, po administered as single dose by LC-MS/MS analysis; assay type: ADME, organism-based; parameters: dose 10 mg/kg, route oral; how it was run: as §3
[9] = Drug level in cynomolgus monkey plasma at 3 mg/kg, po measured at 12 hrs post dose by LC-MS/MS analysis; assay type: ADME, organism-based, Macaca fascicularis
[10] = Oral bioavailability in cynomolgus monkey at 5 mg/kg measured up to 24 hrs post dose by LC-MS/MS analysis; assay type: ADME, organism-based, Macaca fascicularis; settings: in vivo
How it was run: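 Three female cynomolgus monkeys per group; single oral dose of 7.8 μmol/kg in 5% Solutol in 20% Captisol, 25 mM PBS, pH 2 (5 mL/kg), with a separate IV arm at 1.5 μmol/kg in 5% DMSO/10% Solutol in saline, pH 6.5 (2 mL/kg). F = (AUC_INFpo × Dose_iv)/(AUC_INFiv × Dose_po); mean ± SD.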

[11] = Drug level in cynomolgus monkey plasma at 10 mg/kg, po measured at 8 hrs post dose by LC-MS/MS analysis; assay type: ADME, organism-based, Macaca fascicularis
[12] = Drug level in cynomolgus monkey plasma at 3 mg/kg, po measured at 1 hr post dose by LC-MS/MS analysis; assay type: ADME, organism-based, Macaca fascicularis
[13] = Drug level in cynomolgus monkey CSF at 10 mg/kg, po measured at 3 hrs post dose by LC-MS/MS analysis; assay type: ADME, organism-based, Macaca fascicularis, Cerebrospinal fluid; settings: read-out: Drug uptake; how it was run: as §2
[14] = Total clearance in cynomolgus monkey at 1 mg/kg, iv or 5 mg/kg, po measured up to 12 or 24 hrs post dose by LC-MS/MS analysis; assay type: ADME, organism-based, Macaca fascicularis; settings: in vivo
How it was run: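 Three female cynomolgus monkeys per group, single dose: IV 1.5 μmol/kg in 5% DMSO/10% Solutol in saline, pH 6.5 (2 mL/kg), or PO 7.8 μmol/kg in 5% Solutol in 20% Captisol, 25 mM PBS, pH 2 (5 mL/kg). Parameters come from plasma concentration–time data; mean ± SD.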

[15] = Drug level in cynomolgus monkey CSF at 10 mg/kg, po measured at 1 hr post dose by LC-MS/MS analysis; assay type: ADME, organism-based, Macaca fascicularis, Cerebrospinal fluid; settings: read-out: Drug uptake; how it was run: as §2
Rattus norvegicus [16] = assay: In vivo inhibition of glycine transporter-1 in Sprague-Dawley rat assessed as increase in medial prefrontal cortex glycine level at 3 to 10 mg/kg, po administered through oral gavage measured after 80 to 300 mins by LC-MS/MS analysis relative to control; assay type: functional; parameters: scale not given: the % may be the effect or the level left
How it was run: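 Freely moving drug-naive adult male Sprague-Dawley rats, n = 5-6 per group, given 1.5, 4.7 or 15.7 μmol/kg by oral gavage at t = 0. Vehicle was 5% Solutol / 20% Captisol in 25 mM PBS, pH 2. mPFC dialysate was sampled over 5 h and analysed by HPLC-MS/MS. Values were normalized to basal levels (t = -80 to 0 min). Two-way repeated-measures ANOVA with Student-Newman-Keuls test.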

[17] = Drug level in cynomolgus monkey plasma at 3 mg/kg, po measured at 4 hrs post dose by LC-MS/MS analysis; assay type: ADME, organism-based, Macaca fascicularis
[18] = Drug level in po dosed Sprague-Dawley rat plasma measured 2 hrs post dose by LC-MS/MS analysis; assay type: ADME, organism-based; settings: in vivo
[19] = Apparent terminal half life in cynomolgus monkey plasma at 1 mg/kg, iv or 5 mg/kg, po by LC-MS/MS analysis; assay type: ADME, organism-based, Macaca fascicularis; settings: read-out: betat1/2(app) (converted)
How it was run: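 Single-dose PK in female cynomolgus monkeys, n = 3 per group: 1.5 μmol/kg IV in 5% DMSO/10% Solutol in saline, pH 6.5 (2 mL/kg), or 7.8 μmol/kg PO in 5% Solutol in 20% Captisol, 25 mM PBS, pH 2 (5 mL/kg). Plasma parameters reported as mean ± SD.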

[20] = Drug level in cynomolgus monkey CSF at 0.3 to 3 mg/kg, po measured up to 24 hrs post dose by LC-MS/MS analysis; assay type: ADME, organism-based, Macaca fascicularis, Cerebrospinal fluid; settings: in vivo, BLD = below limit of detection; how it was run: as §2
[21] = Drug level in cynomolgus monkey CSF at 10 mg/kg, po measured at 24 hrs post dose by LC-MS/MS analysis; assay type: ADME, organism-based, Macaca fascicularis, Cerebrospinal fluid; settings: read-out: Drug uptake; how it was run: as §2

Cl.Cn1cc(S(=O)(=O)N2CCN(C3(CNC(=O)c4ccc(C(F)(F)F)cc4Cl)CCC(F)(F)CC3)CC2)nn1
concentration at 2 h [1]: 334 nM
inhibition (Rattus norvegicus [2]): Active
Activity (Rattus norvegicus [3]): 315%
concentration at 2 h [4]: 1.9 nM
Activity [5]: Non-Toxic

CC(NC(=O)c1ccc(C(F)(F)F)cc1Cl)C1(N2CCN(S(=O)(=O)c3cn(C)nn3)CC2)CCC(F)(F)CC1.Cl (single isomer, unassigned; (+))
concentration at 12 h [6]: 5 ng/mL
AUC(0-t) at 24 h [7]: 1960 ng·h/mL
Cmax [8]: 352 ng/mL
concentration at 12 h [9]: < 1 ng/mL
bioavailability [10]: 31%
concentration at 8 h [11]: 156 ng/mL
concentration at 1 h [12]: 3.6 ng/mL
concentration at 3 h [13]: 11.3 ng/mL
clearance [14]: 24.9 mL/min/kg
concentration at 1 h [15]: 5.9 ng/mL
Activity (Rattus norvegicus [16]): >150%
concentration at 4 h [17]: 3.7 ng/mL
Drug uptake [18]: Dose-dependent effect
half-life [19]: 6.27 h
Drug uptake [20]: Bld
concentration at 24 h [21]: 1.2 ng/mL
